Source: ChEMBL document CHEMBL3734686, “Synthesis, Photophysical Properties, and Biological Evaluation of trans-Bisthioglycosylated Tetrakis(fluorophenyl)chlorin for Photodynamic Therapy” (J Med Chem, 2015)
pEC50: −log10 of the molar value.

Columns and labels:
[1] = system: 4T1; experiment: Potency index, ratio of compound antitumor activity to mono-L-aspartyl chlorin e6 antitumor activity against mouse 4T1 cells implanted in ip dosed BALB/c mouse; type: functional
[2] = system: Heart; experiment: Drug uptake in BALB/c mouse heart implanted with mouse 4T1 cells assessed per gram of tissue at 0.18 mg/kg, ip after 48 hrs by HPLC-based fluorescence analysis; type: ADME, organism-based; conditions: in vivo
How it was run: (§1)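 Female BALB/c mice bearing 4T1 thigh tumours received an i.p. dose in ethanol/PEG400/H2O (2/3/5) with 0.1% DMSO, or in saline, and were kept dark until killed. Tissues were weighed (100 mg), homogenised in CH3OH/DMSO/H2O (32/8/1) and centrifuged twice at 2300×g at 4°C. Supernatants were analysed by HPLC with fluorescence detection (λex 404/λem 654 nm or λex 400/λem 666 nm). n = 3 per time point.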

[3] = system: Kidney; experiment: Drug uptake in BALB/c mouse kidney implanted with mouse 4T1 cells assessed per gram of tissue at 0.18 mg/kg, ip after 6 hrs by HPLC-based fluorescence analysis; type: ADME, organism-based; conditions: in vivo; how it was run: as §1
[4] = system: Lung; experiment: Drug uptake in BALB/c mouse lung implanted with mouse 4T1 cells assessed per gram of tissue at 0.18 mg/kg, ip after 6 hrs by HPLC-based fluorescence analysis; type: ADME, organism-based; conditions: in vivo; how it was run: as §1
[5] = Photocytotoxicity against rat RGK1 cells assessed as cell survival preincubated for 24 hrs followed by irradiation at 16 J/cm2 measured at 24 hrs by WST-8 assay; type: functional, cell-based; conditions: RGK1, light or radiation study
How it was run: (§2)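 Cells (5 × 10^3/well) in DMEM with 10% FCS, 24 h at 37°C, 5% CO2; photosensitizer 1–50000 nM (1% DMSO final) for 24 h, washed, fresh medium. Irradiated with 100-W halogen lamp through λ>500 nm or λ>600 nm cutoff filter to 16 J·cm−2; WST-8 absorbance at 450 nm 24 h later, survival normalized to no-drug wells.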

[6] = system: Liver; experiment: Drug uptake in BALB/c mouse liver implanted with mouse 4T1 cells assessed per gram of tissue at 0.18 mg/kg, ip after 6 hrs by HPLC-based fluorescence analysis; type: ADME, organism-based; conditions: in vivo; how it was run: as §1
[7] = system: Muscle tissue; experiment: Drug uptake in BALB/c mouse muscle implanted with mouse 4T1 cells assessed per gram of tissue at 0.18 mg/kg, ip after 12 hrs by HPLC-based fluorescence analysis; type: ADME, organism-based; conditions: in vivo; how it was run: as §1
[8] = system: 4T1; experiment: Photocytotoxicity against mouse 4T1 cells assessed as cell survival preincubated for 24 hrs followed by irradiation at 16 J/cm2 measured at 24 hrs by WST-8 assay; type: functional, cell-based; conditions: 4T1, light or radiation study; how it was run: as §2
[9] = system: Zone of skin; experiment: Drug uptake in BALB/c mouse skin implanted with mouse 4T1 cells assessed per gram of tissue at 0.18 mg/kg, ip after 24 hrs by HPLC-based fluorescence analysis; type: ADME, organism-based; conditions: in vivo
How it was run: (§3)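 Female BALB/c mice with 4T1 cells (1 × 10^6 in HBSS) implanted in left rear thigh; single i.p. dose, 7 in ethanol/PEG400/H2O (2/3/5) with 0.1% DMSO, mono-L-aspartyl chlorin e6 in saline; kept dark until sacrifice. Tissues washed, frozen, homogenized in CH3OH/DMSO/H2O (32/8/1), centrifuged 2300×g; supernatant analysed by HPLC with fluorescence detection; three animals per time point.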

[10] = system: Zone of skin; experiment: Drug uptake in BALB/c mouse skin implanted with mouse 4T1 cells assessed per gram of tissue at 0.18 mg/kg, ip after 12 hrs by HPLC-based fluorescence analysis; type: ADME, organism-based; conditions: in vivo; how it was run: as §3
[11] = system: Liver; experiment: Drug uptake in BALB/c mouse liver implanted with mouse 4T1 cells assessed per gram of tissue at 0.18 mg/kg, ip after 48 hrs by HPLC-based fluorescence analysis; type: ADME, organism-based; conditions: in vivo; how it was run: as §1
[12] = Drug uptake in BALB/c mouse small intestine implanted with mouse 4T1 cells assessed per gram of tissue at 0.18 mg/kg, ip after 12 hrs by HPLC-based fluorescence analysis; type: ADME, organism-based; conditions: in vivo; how it was run: as §3
[13] = system: Liver; experiment: Drug uptake in BALB/c mouse liver implanted with mouse 4T1 cells assessed per gram of tissue at 0.18 mg/kg, ip after 12 hrs by HPLC-based fluorescence analysis; type: ADME, organism-based; conditions: in vivo; how it was run: as §1
[14] = system: Mus musculus; experiment: Drug uptake in mouse 4T1 cells implanted BALB/c mouse assessed as time for drug accumulation at 0.045 to 0.36 mg/kg, ip administered for 48 hrs followed by irradiation at 40 mW/cm2; conditions: in vivo
[15] = system: Heart; experiment: Drug uptake in BALB/c mouse heart implanted with mouse 4T1 cells assessed per gram of tissue at 0.18 mg/kg, ip after 24 hrs by HPLC-based fluorescence analysis; type: ADME, organism-based; conditions: in vivo; how it was run: as §1
[16] = system: T98G; experiment: Photocytotoxicity against human T98G cells assessed as cell survival preincubated for 24 hrs followed by irradiation at 16 J/cm2 measured at 24 hrs by WST-8 assay; type: functional, cell-based; conditions: light or radiation study; how it was run: as §2
[17] = system: Spleen; experiment: Drug uptake in BALB/c mouse spleen implanted with mouse 4T1 cells assessed per gram of tissue at 0.18 mg/kg, ip after 72 hrs by HPLC-based fluorescence analysis; type: ADME, organism-based; conditions: in vivo; how it was run: as §3
[18] = Drug uptake in BALB/c mouse small intestine implanted with mouse 4T1 cells assessed per gram of tissue at 0.18 mg/kg, ip after 48 hrs by HPLC-based fluorescence analysis; type: ADME, organism-based; conditions: in vivo; how it was run: as §3
[19] = Photocytotoxicity against mouse B16-F1 cells assessed as cell survival preincubated for 24 hrs followed by irradiation at 16 J/cm2 measured at 24 hrs by WST-8 assay; type: functional, cell-based; conditions: B16-F1, light or radiation study; how it was run: as §2
[20] = system: Zone of skin; experiment: Drug uptake in BALB/c mouse skin implanted with mouse 4T1 cells assessed per gram of tissue at 0.18 mg/kg, ip after 6 hrs by HPLC-based fluorescence analysis; type: ADME, organism-based; conditions: in vivo; how it was run: as §3
[21] = Induction of reactive oxygen generation assessed as quantum yield of hydrogen peroxide generation in O2 saturated PBS containing 1% DMSO under photoirradiation by spectrometry relative to control hematoporphyrin; type: physicochemical; conditions: buffer
How it was run: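 Photosensitizer (1.00 µM) with HPF (2.00 µM) in PBS containing 1% DMSO, oxygenated 1 min, irradiated with 100-W halogen lamp through λ>500 nm cutoff filter at 37°C; hematoporphyrin as reference.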

[22] = system: Muscle tissue; experiment: Drug uptake in BALB/c mouse muscle implanted with mouse 4T1 cells assessed per gram of tissue at 0.18 mg/kg, ip after 6 hrs by HPLC-based fluorescence analysis; type: ADME, organism-based; conditions: in vivo; how it was run: as §1
[23] = system: HeLa; experiment: Dark cytotoxicity against human HeLa cells at 0.5 uM assessed as cell survival preincubated for 24 hrs measured by WST-8 assay in absence of photoirradiation; type: cell-based
How it was run: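 HeLa cells were seeded at 5 × 10^3 per well in DMEM with 10% FCS and grown for 24 h at 37°C. They were then exposed for 24 h to 0.5 µM photosensitizer (1% DMSO final), washed, and not irradiated. Viability was read 24 h later by WST-8 absorbance at 450 nm and expressed as percent of untreated wells.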

[24] = system: Heart; experiment: Drug uptake in BALB/c mouse heart implanted with mouse 4T1 cells assessed per gram of tissue at 0.18 mg/kg, ip after 12 hrs by HPLC-based fluorescence analysis; type: ADME, organism-based; conditions: in vivo; how it was run: as §1
[25] = system: Stomach; experiment: Drug uptake in BALB/c mouse stomach implanted with mouse 4T1 cells assessed per gram of tissue at 0.18 mg/kg, ip after 6 hrs by HPLC-based fluorescence analysis; type: ADME, organism-based; conditions: in vivo; how it was run: as §3

Q: For `CN1CC2C3=N/C(=C(/c4c(F)c(F)c(S[C@@H]5O[C@H](CO)[C@@H](O)[C@H](O)[C@H]5O)c(F)c4F)C4=N/C(=C(/c5c(F)c(F)c(F)c(F)c5F)c5ccc([nH]5)/C(c5c(F)c(F)c(S[C@@H]6O[C@H](CO)[C@@H](O)[C@H](O)[C@H]6O)c(F)c5F)=C5/C=CC(=N5)C3c3c(F)c(F)c(F)c(F)c3F)C=C4)C2C1` (stereo not given in full), which Ratio [1] is on record?
A: Its Ratio is 250.

Q: What about the Drug uptake [2] of the same molecule?
A: Its Drug uptake is 2.1 ng/g.

Q: What about the Drug uptake [3] of the same molecule?
A: The Drug uptake was 38 ng.

Q: And the Drug uptake [4]?
A: Its Drug uptake is 70 ng/g.

Q: What about the pEC50 [5] of the same molecule?
A: The pEC50 was 9.00.

Q: What about the Drug uptake [6] of the same molecule?
A: Its Drug uptake is 109 ng/g.

Q: And the Drug uptake [7]?
A: The Drug uptake was 4 ng.

Q: What about the pEC50 [8] of the same molecule?
A: Its pEC50 is 9.30.

Q: What about the Drug uptake [9] of the same molecule?
A: Its Drug uptake is 0 ng.

Q: What about the Drug uptake [10] of the same molecule?
A: Its Drug uptake is 0 ng.

Q: And the Drug uptake [11]?
A: Its Drug uptake is 9 ng.

Q: And the Drug uptake [12]?
A: Its Drug uptake is 80 ng.

Q: What about the Drug uptake [13] of the same molecule?
A: Its Drug uptake is 60 ng/g.

Q: What about the Time [14] of the same molecule?
A: Its Time is 48 h.

Q: And the Drug uptake [15]?
A: The Drug uptake was 6.1 ng/g.

Q: And the pEC50 [16]?
A: The pEC50 was 9.30.

Q: What about the Drug uptake [17] of the same molecule?
A: The Drug uptake was 8 ng.

Q: And the Drug uptake [18]?
A: Its Drug uptake is 9.5 ng/g.

Q: And the pEC50 [19]?
A: Its pEC50 is 9.30.

Q: And the Drug uptake [20]?
A: The Drug uptake was 5 ng.

Q: What about the Ratio [21] of the same molecule?
A: Its Ratio is 0.18.

Q: And the Drug uptake [22]?
A: Its Drug uptake is 2.2 ng.

Q: What about the Activity [23] of the same molecule?
A: The Activity was “Non-toxic”.

Q: And the Drug uptake [24]?
A: Its Drug uptake is 6 ng/g.

Q: What about the Drug uptake [25] of the same molecule?
A: The Drug uptake was 48 ng/g.
